Data published in PubChem BioAssay AID624007 (Broad Institute, 2012).
A number with no mark means an inactive call.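 How the source made its calls: active means compounds lowering the uptake signal whose fitted half-maximal concentration is at most twice their top valid dose; inconclusive means flat curve between 30% and 70% signal loss, or poor fit; inactive means opposite direction, flat near zero, or potency beyond limit.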

Experiment: DiI-HDL uptake inhibition in parental ldlA7 cells, dose response, counter-screen for SR-BI HDL uptake inhibitor project, cell-based, CHO ldlA7, fluorescence, dry powder, set 2 (AID 624007)
Conditions: 3 h, at 35000 nM
In short: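 assay system = ldlA7 CHO cells without LDL receptor, no mSR-BI overexpression | timing = 3 h exposure at 37 °C | signal = bottom-read fluorescence after PBS washes, excitation 550 nm, emission 595 nm | reagent = DiI-labelled HDL, 10 µg/mL final | doses = pin-transferred compounds | medium = HEPES-buffered (pH 7.4) F12 plus 0.5% fatty acid-free BSA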

SMILES | DiI-HDL uptake signal change vs neutral control (%), lower = more inhibition [%]
C=CCOC(=O)N(C)C[C@@H]1Oc2ccc(NC(=O)NC(C)C)cc2C(=O)N([C@H](C)CO[Si](C)(C)C(C)(C)C)C[C@H]1C | 18.2
C=CCOC(=O)N(C)C[C@@H]1Oc2ccc(N)cc2C(=O)N([C@H](C)CO[Si](C)(C)C(C)(C)C)C[C@H]1C | 4.25
CC(C)NC(=O)Nc1ccc2c(c1)C(=O)N([C@@H](C)CO)C[C@@H](C)[C@H](CN(C)S(=O)(=O)c1ccc(Cl)cc1)O2 | -2.49
C=CCOC(=O)N(C)C[C@@H]1Oc2ccc(NC(=O)OCC3c4ccccc4-c4ccccc43)cc2C(=O)N([C@H](C)CO)C[C@H]1C | 18.3
